Bioassay records deposited in PubChem BioAssay by several laboratories.
PERK inhibitor: inhibitors of human PERK kinase; inhibition, % at 5.6 µM; actives 0.17% (n = 220,000); CHO PERK-DD fusion, SEAP luminescence translation reporter; Q9NZJ5;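 active means inhibition above the mean inhibition of all tested compounds plus 3 SD, set separately per screening campaign, cut at about 2.9% in these data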;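 further: PERK kinase domain activated by AP20187 dimerizer at 100 nM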
Target sequence (Q9NZJ5 whole entry, looked up, the tested form may be a part): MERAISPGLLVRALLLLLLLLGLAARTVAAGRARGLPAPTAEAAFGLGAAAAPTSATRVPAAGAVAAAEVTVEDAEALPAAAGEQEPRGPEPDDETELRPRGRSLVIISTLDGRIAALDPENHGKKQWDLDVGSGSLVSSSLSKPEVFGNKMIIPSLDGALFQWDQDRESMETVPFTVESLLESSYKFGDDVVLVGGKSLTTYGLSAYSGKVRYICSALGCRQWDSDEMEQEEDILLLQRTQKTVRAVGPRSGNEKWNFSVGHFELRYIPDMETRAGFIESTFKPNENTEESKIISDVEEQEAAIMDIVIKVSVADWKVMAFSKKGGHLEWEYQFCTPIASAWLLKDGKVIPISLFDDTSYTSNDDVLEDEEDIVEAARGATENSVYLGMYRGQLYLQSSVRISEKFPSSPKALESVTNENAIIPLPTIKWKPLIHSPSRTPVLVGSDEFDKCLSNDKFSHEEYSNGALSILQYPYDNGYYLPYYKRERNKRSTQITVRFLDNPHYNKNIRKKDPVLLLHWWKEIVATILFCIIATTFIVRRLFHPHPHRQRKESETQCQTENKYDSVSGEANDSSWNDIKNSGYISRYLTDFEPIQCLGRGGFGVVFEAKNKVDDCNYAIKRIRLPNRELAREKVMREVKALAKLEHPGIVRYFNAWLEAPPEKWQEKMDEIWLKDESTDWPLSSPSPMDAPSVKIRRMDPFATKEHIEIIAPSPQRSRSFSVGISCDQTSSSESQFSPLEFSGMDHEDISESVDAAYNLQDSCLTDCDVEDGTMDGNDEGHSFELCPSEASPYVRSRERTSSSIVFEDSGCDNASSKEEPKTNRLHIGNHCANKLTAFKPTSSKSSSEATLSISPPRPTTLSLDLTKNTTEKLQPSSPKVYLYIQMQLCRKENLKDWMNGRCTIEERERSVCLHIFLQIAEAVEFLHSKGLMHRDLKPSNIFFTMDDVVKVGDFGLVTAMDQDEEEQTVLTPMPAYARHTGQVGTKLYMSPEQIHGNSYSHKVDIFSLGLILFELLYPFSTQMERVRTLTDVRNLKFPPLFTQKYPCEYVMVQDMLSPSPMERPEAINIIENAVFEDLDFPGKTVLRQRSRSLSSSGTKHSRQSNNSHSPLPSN
HKDC1 inh: HKDC1 (human) hexokinase inhibition. recombinant HKDC1, G6PDH/diaphorase resazurin coupled fluorescence. inhibition, % at 20 µM. actives 0.16% (n = 340,000). AID 493160;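 active means inhibition above about 35% when tested at 20 µM, limit read from the data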
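Incubation: 90 min at room temperature in dark / Material: recombinant HKDC1 (HK5) hexokinase enzyme, produced in-house / Quantity: enzyme 5 µg/mL final / Compound: one dose of 20 µM, 1% DMSO / Reagent: glucose and ATP substrates / Buffer or medium: Tris pH 8.0 buffer with MgCl2, Tween-20, BSA, BME / Technique: resorufin fluorescence at 613 nm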
Dynein cargo inh: blocks dynein driven cargo transport along microtubules. 3617.4 mouse cells, GR-EGFP nuclear translocation imaging; test concentration mostly 20 µM; stimulated with dexamethasone, 1 µM; hits give low values. z-score, hits read low. actives 0.47% (n = 220,000);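 active means plate z-score of nuclear minus cytoplasmic receptor signal below a set negative limit, without overly bright fluorescence or cell loss, cut at about -3.5 in these data, passing the limit was not always enough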;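 further: z-score of nuclear minus cytoplasmic ring GR-EGFP intensity difference per well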
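Buffer or medium: Induction medium lacking tetracycline, stripped serum | Also added: Dexamethasone agonist, 1.0 µM final, for 30 min | Timing: 48 h induction, 1 h compound, 30 min dex at 37 °C | Detection: Formaldehyde fixation, Hoechst nuclear stain, 10x automated fluorescence imaging | Measure: Nuclear versus cytoplasmic GR-EGFP signal, averaged per well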
Autophagy HCS: autophagy modulation, high-content screen | MEF GFP-LC3 puncta imaging; test concentration mostly 10 µM | calls only at 10 µM (by protocol) | actives 0.98% (n = 190,000) | AID 463193;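 active means percentage of spot-positive cells more than 3 SD above its plate mean, without a fluorescence outlier flag or 80% toxicity; inconclusive means no clear call, values can overlap the other calls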
HSV replic up: HSV replication enhancement. HSV replication augmentation in cells, fold increase. maximum fold increase. actives 0.005% (n = 220,000). AID 1956; in the data active means maximum fold increase above about 1.5; inconclusive means no clear call, values can overlap the other calls; tested in PC3 cells
Tb hexokinase: T. brucei hexokinase 1 inhibition | recombinant TbHK1, G6PDH-coupled NADH A340 | actives 0.11% (n = 220,000) | inhibition, % at 10 µM | AID 1430;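 active means inhibition of 50% or more in the single-dose primary screen; inactive means inhibition below 50%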
Large screens that a line does not name were inactive. A selection: hits, their analogues and other compounds. The true share with any hit is near 1.2%.

Cc1cccc2cc(C(c3nnnn3CC3CCCO3)N3CCCC4(CCCCC4)C3)c(=O)[nH]c12 (configuration not stated)	Autophagy HCS active (no result: HKDC1 inh)
CCOc1ccc(-n2cc(-c3ccccc3)c3c(N4CCOCC4)ncnc32)cc1	Autophagy HCS active
O=C1COc2ccc(N3C(=O)C=CC3=O)cc2N1	Dynein cargo inh -4 (no result: HKDC1 inh)
O=C(CCCn1c(=O)oc2ccccc21)N1CCc2ccccc2C1	Autophagy HCS active
O=C(CO/N=C/c1ccc(OC(F)F)cc1)NC1CCCCCC1	Autophagy HCS active
Cc1nc(C)c(-c2ccc(SCC(=O)Nc3cccc(Cl)c3C)nn2)s1	none (no result: PERK inhibitor, Dynein cargo inh, Autophagy HCS, HSV replic up, Tb hexokinase)
O=C(/C=C/c1ccccc1)c1ccccn1	Dynein cargo inh -3.79
COc1ccc(-c2[nH]n(-c3ccc([N+](=O)[O-])cc3)c(=O)c2C=NCc2ccccc2)cc1	Autophagy HCS active
O=C(NCc1cccnc1)c1ccc(COc2ccccc2Br)o1	none
O=C1c2cccc3c(N4CCCCC4)ccc(c23)C(=O)N1c1ccc(Cl)cn1	Autophagy HCS active (no result: HKDC1 inh, HSV replic up)
CCN(C(=O)CSc1n[nH]c(N)n1)c1cccc2ccccc12	none (no result: PERK inhibitor, Dynein cargo inh, Autophagy HCS, HSV replic up, Tb hexokinase)
O=C(c1ccc(Cl)cc1)c1cc([N+](=O)[O-])ccc1N1CCOCC1	Autophagy HCS active
Cc1cc(-c2ccccc2)c2c3c(c(-c4ccccc4)n2n1)c(=O)n(C)c(=O)n3C	Autophagy HCS active
c1ccc(-c2cn(-c3ccccc3)c3ncnc(N4CCCCC4)c23)cc1	none
O=C(CN1CCCC1)Nc1cccc(Cl)c1Cl	none (no result: PERK inhibitor, Dynein cargo inh, Autophagy HCS, HSV replic up, Tb hexokinase)
Cc1cc(C)cc(NC(=O)C(=S)NCc2ccccc2)c1	PERK inhibitor 2.9
CCN1CCCC1CNC(=O)c1cc2c(-c3ccc(Cl)cc3)nn(C)c2s1 (configuration not stated)	Autophagy HCS active
COc1ccc(C2CC(=O)C3=C(C2)NC(C)=C(C#N)C3c2ccc(N(C)C)cc2)cc1 (configuration not stated)	Autophagy HCS active
O=c1oc(-c2cccs2)nc2sc3c(c12)CCCC3	none
Cn1c(NNC(=O)C2CCCCC2)cc(=O)n(C)c1=O	Autophagy HCS active
COc1ccc(NS(=O)(=O)c2cc([N+](=O)[O-])ccc2N/N=C\c2c(C)[nH]c3ccccc23)cc1	Autophagy HCS active, HSV replic up inconclusive
CCOC(=O)c1ccc(N2CCCCC2)c(NS(=O)(=O)c2ccc(C)cc2)c1	none (no result: Autophagy HCS)
COc1ccc(-c2[nH]n(-c3ccc([N+](=O)[O-])cc3)c(=O)c2C=NCCN2CCNCC2)cc1	none (no result: HKDC1 inh)
CCCCCCCCNc1nc(Cl)nc(NCCN2CCOCC2)n1	Autophagy HCS active
Cc1cc(C(=O)OCC(=O)NC(C)c2ccc(F)cc2)c(C)o1 (configuration not stated)	none (no result: PERK inhibitor, Dynein cargo inh, Autophagy HCS, HSV replic up, Tb hexokinase)
COc1ccc(-c2nnn(CC(=O)N3CCN(c4ccccc4OC)CC3)n2)cc1	Autophagy HCS active
Cc1csc2c(=O)sc(NC(=O)c3ccc(F)cc3)nc12	PERK inhibitor 5.2 (no result: Autophagy HCS)
COc1ccc(C(=O)/C=C/C(=O)N(Cc2ccccc2)C(C(=O)NC2CCCCC2)c2ccncc2)c(O)c1 (configuration not stated)	none
CCn1cc(C(C)(C)C)c(C#N)c1NC(C)=O	Autophagy HCS active
CC1=C/C(=N\OS(=O)(=O)c2ccccc2)C(C(C)C)=CC1=O	Dynein cargo inh -4.72 (no result: HSV replic up)
Cc1cc(OCc2cc(C(=O)NCCN3CCCCC3CO)no2)cc(C)c1Cl (configuration not stated)	none (no result: PERK inhibitor, Dynein cargo inh, Autophagy HCS, HSV replic up, Tb hexokinase)
N#Cc1cc(-c2ccccc2)[nH]c1-c1nccc2ccccc12	none (no result: Autophagy HCS)
CCCCN(C(=O)C1CCCC1)c1c(N)n(CC(C)C)c(=O)[nH]c1=O	none (no result: PERK inhibitor, Dynein cargo inh, Autophagy HCS, HSV replic up, Tb hexokinase)
COC(=O)c1ccc(C2NCCc3cc(OC)c(OC)cc32)cc1 (configuration not stated)	none (no result: PERK inhibitor, Dynein cargo inh, Autophagy HCS, HSV replic up, Tb hexokinase)
COc1ccc(CCN2C(=O)c3cccc4c(C(=O)N5CCCCC5)ccc(c34)C2=O)cc1OC	Autophagy HCS active
COc1ccc(C(=O)NCc2cnn(C)c2C)cc1OC1CCN(C(C)C)CC1	none (no result: PERK inhibitor, Dynein cargo inh, Autophagy HCS, HSV replic up, Tb hexokinase)
CN(C)C=Nc1c(Br)cc(Br)c2nonc12	Autophagy HCS active, HSV replic up inconclusive
Cc1cc(C)cc(N=Cc2ccc([N+](=O)[O-])s2)c1	none
O=C(Nc1ccc(OC(F)F)c(Cl)c1)Nc1ccc2c(c1)OCO2	none
O=C(Nc1ccc([N+](=O)[O-])cc1)Nc1ccc(OC(F)F)c(Cl)c1	Autophagy HCS active
NC(=O)c1ccsc1NC(=O)C1CCCN1S(=O)(=O)c1ccc(Cl)cc1 (configuration not stated)	none
CCN(CC)S(=O)(=O)c1ccc(C(=O)OCCN2C(=O)c3cccc4c(N5CCOCC5)ccc(c34)C2=O)cc1	HSV replic up inconclusive
CCCNC(=O)CSC1=N/C(=C/c2ccc(F)cc2)C(=O)N1CC	none
CC1CCCCN1S(=O)(=O)c1ccc(C(=O)Nc2sccc2C(N)=O)cc1 (configuration not stated)	Autophagy HCS active
O=C1c2cccc3c(N4CCCCC4)ccc(c23)C(=O)N1c1ccccn1	none (no result: HSV replic up)
Cc1nnc(Sc2nc3ccccc3o2)c2ccccc12	none
CCOC(=O)c1ccc(NC(=O)Nc2ccc3c4c(cccc24)C(=O)N3CC)cc1	Autophagy HCS active
NC(=O)c1ccc(N=Cc2ccc([N+](=O)[O-])s2)cc1	Dynein cargo inh -4.05
CCOc1ccc(S(=O)(=O)N2c3ccccc3CC2C)cc1 (configuration not stated)	Autophagy HCS active
COC(=O)c1c(NC(=S)Nc2ccc(C(=O)N3CCOCC3)cc2)sc2c1CCC2	PERK inhibitor 3.0
Cc1ccc(C2=C(c3ccc([N+](=O)[O-])cc3)C(=O)OC2)cc1C	Autophagy HCS active
Cc1ccc(C)c(NC(=O)CCC(=O)NNS(=O)(=O)c2ccc(Cl)cc2)c1	none (no result: PERK inhibitor, Dynein cargo inh, Autophagy HCS, HSV replic up, Tb hexokinase)
Nc1cccc2nc3ccccc3cc12	Autophagy HCS active
CN(CC(O)Cn1cnc2c1c(=O)n(C)c(=O)n2C)c1ccccc1 (configuration not stated)	Autophagy HCS active
c1ccc(-c2ccncn2)cc1	none (no result: PERK inhibitor, Dynein cargo inh, Autophagy HCS, HSV replic up, Tb hexokinase)
Cc1cc(C)c2cc3c(N)c(C(=O)Nc4c(C)[nH]c(=O)[nH]c4=O)sc3nc2c1	Autophagy HCS active
N#CC1(C#N)C(c2ccccc2)OC23CCCCCC2C1(C#N)C(=N)O3 (configuration not stated)	none
CCCN1C(=O)/C(=C/c2ccc3c(c2)OCO3)NC1=S	none
Cn1nc(-c2ccc(Cl)cc2)c2cc(C(=O)NCCCN3CCCC3)sc21	Autophagy HCS active
NC(=O)CC(NC(=O)Cc1ccc(Cl)cc1)c1ccc(N2CCC(Cc3ccccc3)CC2)c([N+](=O)[O-])c1 (configuration not stated)	none (no result: PERK inhibitor, Dynein cargo inh, Autophagy HCS, HSV replic up, Tb hexokinase)
COc1ccc(-c2noc(-c3ccoc3C)n2)cc1	none
